G6PDH counter – L. mesenteroides G6PDH inhibitors, counter-screen for G6PDH-coupled screening assays, biochemical, Leuconostoc mesenteroides enzyme. Purified L. mesenteroides G6PDH, diaphorase/resazurin coupled fluorescence, 45 min. inhibition, % at 5 µM. hit rate 0.12% among 200,000
L major viab – Leishmania major promastigote growth inhibition, primary screen | Leishmania major promastigotes, resazurin fluorescence viability | inhibition, % at 10 µM | hit rate 9% among 200,000 | AID 1063, 2008;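 note: promastigotes grown with compound for 44 hours at 28 °C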
Diaph inh CS – diaphorase inhibitors and chemical oxidizers, primary screen, counter-screen for diaphorase-coupled primary assays, biochemical, uHTS, resorufin fluorescence; diaphorase resazurin-to-resorufin fluorescence, NADH, 16 min; bacterial (C. kluyveri) enzyme, not human; hit rate 0.69% among 190,000; inhibition, % at 20 µM;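 active = primary screen inhibition at 20 µM above a set limit, cut at about 50% in these data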;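 note: plate controls were DMSO with full reaction for no effect and wells lacking NADH for full effect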
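Test system: bacterial diaphorase enzyme (C. kluyveri); Quantity: 0.14 U/mL diaphorase, enzyme working solution; Times: reaction incubation of 16 min at room temperature; Measured by: fluorescence of resorufin formed from resazurin, Ex 544/Em 590 nm; Benchmarks: positive control minus NADH, DMSO neutral control.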
Diaph act CS – compounds boosting diaphorase resazurin reduction – biochemical, uHTS, resorufin fluorescence, counter-screen for diaphorase-coupled primary assays, primary screen. Diaphorase/resazurin coupled assay, 16 min; active compounds read high; 1 = vehicle wells, 0 = NADH-free wells. activation factor at 20 µM. hit rate 0.005% among 190,000. AID 1229, 2008;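 active = diaphorase activity raised at least twofold by the compound at 20 µM; inactive = activation factor below 2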
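Test system: Clostridium kluyveri diaphorase, purified enzyme. Buffer or medium: 50 mM HEPES pH 7.4 buffer plus MgCl2 and Tween 20. Also added: 0.114 mM NADH and 0.1 mM resazurin, final amounts. Dosing: compound 20 µM once, DMSO 1%. Schedule: 16 min enzyme reaction, ambient temperature. Detection: fluorescence of resorufin, 544 nm excitation, 590 nm emission.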
WT yeast gro inh – growth inhibition of WT strain, primary screen, mitochondrial fusion inhibitor project, WT and mutant strains, chemical genetic | mitochondrial fusion phenotypic screen | inhibition, % at 10 µM | hit rate 2.1% among 190,000; in the data active = inhibition above about 58%; tested in S. cerevisiae
* hit, by the source's call; . = no result given. Rows were chosen to be rich in hits. Some 11% of all compounds tested hit in one or more screens of this group. Cut-off read from the data, not from the text of the source, unless noted: active = inhibition above about 50%; inactive = the rest.

SMILES | G6PDH counter | L major viab | Diaph inh CS | Diaph act CS | WT yeast gro inh
Oc1ccc(C2=Nn3c(nnc3-c3ccco3)SC2)cc1O | 19 | -2 | 70* | 0.3 | 0
COC(=O)CCC(=O)Nc1cc(S(=O)(=O)Nc2ccc(Cl)cc2)ccc1N1CCOCC1 | 8 | -4 | 15 | 0.9 | 14
CCOc1ccc(C(=O)N[C@H](C(=O)Nc2cccc(S(=O)(=O)N3CCCCC3)c2)C(C)C)cc1 | -10 | 97* | 31 | 0.7 | 0
COc1ccc(CNc2nc3ccccc3n2Cc2ccccc2)cc1OC | 4 | 5 | 18 | 0.8 | -14
COC(=O)[C@@]1(Cc2ccc(OC)cc2)[C@H]2c3cc(C(=O)N4CCCC4)n(CCSCCO)c3C[C@H]2CN1C(=O)c1ccccc1 | 24 | 51* | 21 | 0.8 | -15
CC(=O)Nc1ccc(/C(C)=N/Nc2nc(N3CCOCC3)nc(N3CCOCC3)n2)cc1 | -5 | -3 | 2 | 1 | -9
CCOC(=O)c1cnc2ccc(C(=O)OC)cc2c1Nc1ccc2c(c1)OCCO2 | 0 | 0 | 14 | 0.9 | 32
O=C(/C=C/c1ccc([N+](=O)[O-])s1)N1CCCC1 | 2 | 88* | 2 | 1 | 17
Cc1ccc(-c2nnc3c4ccccc4c(C)nn23)cc1NC(=O)c1ccco1 | . | 13 | . | . | .
Cc1cccc2cc(C(c3nnnn3Cc3ccccc3)N3CCN(C)CC3)c(=O)[nH]c12 (centres undefined) | 5 | -10 | 13 | 0.9 | -16
CCOc1ccc(OCCOCCN2CCOCC2)cc1 | 7 | 94* | 16 | 0.8 | 28
CS(=O)(=O)N(CC(=O)NCc1ccc2c(c1)OCO2)Cc1ccc(Cl)cc1 | 13 | -3 | 12 | 0.9 | -4
COc1cnc(-c2ccccn2)nc1Oc1c(C)cccc1C | 11 | 72* | 4 | 1 | 27
O=C(NCc1ccccn1)C(=O)Nc1cccc2ccccc12 | 7 | 2 | 4 | 1 | 8
CCC1CSC(Nc2ccc(C(=O)/C=C/c3ccc(Oc4ccccc4)cc3)cc2)=N1 (centres undefined) | 5 | 59* | -3 | 1 | 29
O=C(Nc1ccc(Cl)cc1F)C1CC1 | 0 | -4 | 5 | 0.9 | -17
CC(C)c1nc2c(c(=O)c3ccccc3n2C)c(=O)n1-c1ccc(F)cc1 | 0 | 14 | 22 | 0.8 | 20
CC(=O)Nc1ccc(N2C(C(C)=O)=NN(c3ccccc3)C2c2cccs2)cc1 (centres undefined) | 6 | 3 | 18 | 0.8 | 25
CCc1cccc(CC)c1NC(=O)COC(=O)CC1c2ccccc2CCN1S(=O)(=O)c1ccc(F)cc1 (centres undefined) | -4 | 98* | 23 | 0.8 | 2
NC(=O)CC1Nc2cccc3cccc(c23)NC1=O (centres undefined) | -19 | -1 | 56* | 0.4 | 4
Cc1ccc(-c2cc(C(=O)N/N=C/c3c(C)nn(-c4ccccc4)c3C)[nH]n2)cc1 | -57 | 71* | 33 | 0.7 | 53
CCC(C)(C)NC(=O)C(c1ccccc1)N(C(=O)c1csnn1)C1CC1 (centres undefined) | 3 | 19 | -12 | 1.1 | -3
CN(C(=O)c1ccccc1OC1CCN(S(C)(=O)=O)CC1)C1CCOC1 (centres undefined) | 6 | -2 | -11 | 1.1 | 8
Cc1cccn2c(=O)c(C=O)c(N3CCN(c4ccc(F)cc4)CC3)nc12 | 0 | -3 | 8 | 0.9 | 15
CCNC(=S)NNC(=O)c1cc(-c2ccc(OCC)cc2)nc2ccccc12 | 10 | 30 | 18 | 0.8 | 66*
SMILES | G6PDH counter | L major viab | Diaph inh CS | Diaph act CS | WT yeast gro inh
COc1ccc2c(c1)-c1nc(/N=C/c3ccccc3O)sc1CC2 | -6 | -6 | 54* | 0.5 | 14
Cc1cc(C)c(C)c(S(=O)(=O)N2CCN(CC(=O)Nc3sccc3C#N)CC2)c1C | -2 | 57* | 12 | 0.9 | -8
COc1ccc(C(c2nnnn2C(C)(C)C)N2CCN(c3nc4ccccc4s3)CC2)cc1 (centres undefined) | 8 | 57* | 24 | 0.8 | 35
Cc1nc(N2CCN(S(=O)(=O)c3ccccc3C#N)CC2)c2c(-c3cccs3)csc2n1 | 2 | 21 | 21 | 0.8 | 27
Cc1cccc(CN2CCN(C(=O)CCl)CC2)c1 | -6 | 100* | 9 | 0.9 | -14
COc1cc(/C=N/NC(=O)c2ccc(N(C)S(=O)(=O)c3ccccc3)cc2)cc(OC)c1OC | 1 | 100* | 21 | 0.8 | -9
COCCCN1CCN(C2Cc3ccccc3Sc3ccc(Cl)cc32)CC1 (centres undefined) | 6 | 78* | 13 | 0.9 | 70
CCc1ccc(C(C(=O)NCc2ccc(OC)cc2)N(CCOC)C(=O)Cc2cccs2)cc1 (centres undefined) | -5 | 15 | 17 | 0.8 | -1
c1ccc(CN2CCN(c3nc(-c4ccccc4)nc(-n4ccnc4)n3)CC2)cc1 | 1 | -15 | 9 | 0.9 | 56
COc1cccc(/C=N/Nc2nc3ccccc3n3cnnc23)c1O | -21 | 76* | 66* | 0.3 | 5
CN(C(=O)COc1cc(=O)n(C)c2ccccc12)c1cccc(Cl)c1 | 2 | 15 | 3 | 1 | 10
CCn1c(SCC(=O)Nc2ccc(OCc3ccccc3)cc2)nnc1-c1ccco1 | 9 | . | 34 | 0.7 | .
CCOC(=O)CSc1nnc2n(Cc3ccccc3)c(=O)c3c4c(sc3n12)CCC4 | 0 | 7 | 12 | 0.9 | -6
CN(Cc1ccccc1)C(=O)c1oc(=O)c2ccccc2c1-c1ccccc1 | 1 | 55* | 20 | 0.8 | 29
CCCn1nc(C(=O)Oc2ccc3c(C)cc(=O)oc3c2)c2ccccc2c1=O | -1 | -4 | 20 | 0.8 | 1
CCN(CC(=O)Nc1ccc(C)c(F)c1)CC(=O)NC(C)(C)C | 2 | 3 | 3 | 1 | 2
COCCn1c(SCc2nnc(-c3ccccc3)o2)nc2sc3c(c2c1=O)CCC3 | 10 | -1 | 26 | 0.7 | 97*
Cc1ccc(OCc2ccc(C(=O)Nc3c(C)nn(Cc4c(F)c(F)c(F)c(F)c4F)c3C)o2)c([N+](=O)[O-])c1 | 7 | 92* | 24 | 0.8 | 46
CCCCCNc1nc(N2CCCC2)c2c(c1C#N)CCN(C)C2 | 10 | 56* | 10 | 0.9 | 50
CCC(C)c1ccc(OCCCCN2CCOCC2)cc1 (centres undefined) | 4 | 97* | 6 | 0.9 | 21
COc1ccc(CCN2C(=O)CC(Cc3cccc(C)c3)C2=O)cc1OC (centres undefined) | 19 | -1 | 14 | 0.9 | 18
O=C(Nc1cccc(O)c1)c1cc(S(=O)(=O)N2CCCC2)ccc1Cl | 15 | 3 | 1 | 1 | 4
O=C(COC(=O)c1ccc(Cl)c([N+](=O)[O-])c1)Nc1ccccc1OC(F)F | 16 | 58* | 12 | 0.9 | 0
CN(Cc1ccccc1)CC(O)COc1ccc(CNCCc2ccncc2)cc1 (centres undefined) | 16 | 90* | 6 | 0.9 | 4
Cc1ccccc1OCC(O)CN1CCN(C)CC1 (centres undefined) | 17 | -12 | -4 | 1 | -13
N#CC1=C(Nc2ccccc2)SC=C(c2ccc(F)cc2)N=C1N1CCOCC1 | 3 | -6 | 5 | 0.9 | -6
